Our source for the inhibition and IC50 values is ChEMBL document CHEMBL1149392, “PTP-1B inhibitors: cyclopenta[d][1,2]-oxazine derivatives” (Bioorg Med Chem Lett, 2006).

The source made the active and inactive calls. The rule behind the calls is not given here.

Assay [1] deals with T1, Tyrosine-protein phosphatase non-receptor type 1 (Homo sapiens) (UniProt P18031).
T1 sequence (whole entry): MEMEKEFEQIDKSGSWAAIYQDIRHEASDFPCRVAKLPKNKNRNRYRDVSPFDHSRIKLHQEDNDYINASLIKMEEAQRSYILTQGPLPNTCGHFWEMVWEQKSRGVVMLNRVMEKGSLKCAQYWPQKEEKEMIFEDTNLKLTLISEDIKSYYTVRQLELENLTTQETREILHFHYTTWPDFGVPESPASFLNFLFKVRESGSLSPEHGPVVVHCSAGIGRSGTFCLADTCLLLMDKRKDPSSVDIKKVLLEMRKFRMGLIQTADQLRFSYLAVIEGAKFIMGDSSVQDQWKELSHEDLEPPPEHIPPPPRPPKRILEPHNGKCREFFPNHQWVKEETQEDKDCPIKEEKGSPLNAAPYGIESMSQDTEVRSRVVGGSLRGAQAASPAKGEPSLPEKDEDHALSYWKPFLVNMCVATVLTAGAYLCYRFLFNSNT
Kind of assay: Inhibitory activity against recombinant human PTP1B at 10 uM.

Assay [2] deals with T2, Tyrosine-protein phosphatase non-receptor type 1 (Homo sapiens, UniProt P18031).
T2 sequence (P18031 whole entry): T1 sequence (whole entry)
Kind of assay: Inhibitory activity against recombinant human PTP1B. An outline of the steps: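 Recombinant human PTP-1B (0.1 μg) incubated with 20 μM fluorescein diphosphate and compound in 30 mM Tris, 75 mM NaCl, 0.67 mM EDTA, 1 mM DTT, pH 8.0, for 1 h at room temperature. Product fluorescein monophosphate read by fluorescence (ex 485 nm, em 538 nm). IC50 reported.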

In assay [3] the target is T3, Receptor-type tyrosine-protein phosphatase C (Homo sapiens) (UniProt P08575).
T3 sequence (whole entry): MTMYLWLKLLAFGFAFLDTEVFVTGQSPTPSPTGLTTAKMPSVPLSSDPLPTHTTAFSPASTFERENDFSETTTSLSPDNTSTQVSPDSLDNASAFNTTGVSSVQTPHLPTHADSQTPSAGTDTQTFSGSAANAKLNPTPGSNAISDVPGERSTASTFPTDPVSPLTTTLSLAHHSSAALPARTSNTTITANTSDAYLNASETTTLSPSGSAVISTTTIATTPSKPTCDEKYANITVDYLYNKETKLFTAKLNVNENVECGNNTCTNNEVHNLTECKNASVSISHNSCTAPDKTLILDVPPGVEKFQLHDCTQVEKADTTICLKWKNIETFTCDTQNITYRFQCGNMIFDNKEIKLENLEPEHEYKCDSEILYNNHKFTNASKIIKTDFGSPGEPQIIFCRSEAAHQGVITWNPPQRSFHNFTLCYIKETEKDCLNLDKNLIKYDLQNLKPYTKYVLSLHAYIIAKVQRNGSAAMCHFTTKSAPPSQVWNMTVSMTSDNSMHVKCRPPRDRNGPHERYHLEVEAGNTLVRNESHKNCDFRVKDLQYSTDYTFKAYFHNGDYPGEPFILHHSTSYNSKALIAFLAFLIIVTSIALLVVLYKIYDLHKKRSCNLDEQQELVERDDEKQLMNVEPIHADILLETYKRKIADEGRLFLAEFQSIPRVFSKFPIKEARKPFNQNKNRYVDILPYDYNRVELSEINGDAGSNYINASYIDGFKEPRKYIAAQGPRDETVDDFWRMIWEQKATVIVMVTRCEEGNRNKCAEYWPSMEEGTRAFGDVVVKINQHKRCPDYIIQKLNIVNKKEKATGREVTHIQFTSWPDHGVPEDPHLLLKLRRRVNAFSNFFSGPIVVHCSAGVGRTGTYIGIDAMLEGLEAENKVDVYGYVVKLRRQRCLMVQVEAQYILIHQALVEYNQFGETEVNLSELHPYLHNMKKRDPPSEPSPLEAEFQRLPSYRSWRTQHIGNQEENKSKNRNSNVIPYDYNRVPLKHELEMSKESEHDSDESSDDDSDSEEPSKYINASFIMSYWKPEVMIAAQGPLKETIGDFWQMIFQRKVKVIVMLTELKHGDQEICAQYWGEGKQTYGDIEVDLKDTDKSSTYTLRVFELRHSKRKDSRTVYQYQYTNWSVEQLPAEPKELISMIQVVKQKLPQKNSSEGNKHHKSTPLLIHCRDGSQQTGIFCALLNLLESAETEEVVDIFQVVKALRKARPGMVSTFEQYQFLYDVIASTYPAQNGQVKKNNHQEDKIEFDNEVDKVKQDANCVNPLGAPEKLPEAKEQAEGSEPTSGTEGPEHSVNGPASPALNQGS
Kind of assay: Inhibitory activity against CD45 phosphatase at 10 uM. The procedure, abridged:
(§1)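 Phosphatase selectivity panel using fluorescein diphosphate substrate at 20 μM, the same level as in the PTP-1B assay. Compound tested at a single concentration of 10 μM; percent inhibition of enzyme activity reported.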

Assay [4] concerns the target Serine/threonine-protein phosphatase PP1-gamma catalytic subunit (Homo sapiens, UniProt P36873). Kind of assay: Inhibitory activity against Protein phosphatase 1 at 10 uM. The procedure, abridged:
as §1

The target of assay [5] is Dual specificity protein phosphatase 3 (Homo sapiens, UniProt P51452). Kind of assay: Inhibitory activity against VH1-related phosphatase VHR at 10 uM. An outline of the steps: as §1
Sequence of Dual specificity protein phosphatase 3 (P51452 whole entry, looked up): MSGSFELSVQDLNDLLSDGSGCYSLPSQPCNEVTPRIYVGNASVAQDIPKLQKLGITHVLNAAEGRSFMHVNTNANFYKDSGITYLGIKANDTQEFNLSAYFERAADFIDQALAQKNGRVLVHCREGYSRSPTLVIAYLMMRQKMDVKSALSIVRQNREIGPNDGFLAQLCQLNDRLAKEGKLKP
Assay [6] deals with Receptor-type tyrosine-protein phosphatase F (Homo sapiens, UniProt P10586). Kind of assay: Inhibitory activity against LAR protein tyrosine phosphatase at 10 uM. An outline of the steps:
as §1

Assay [7] has as its target Tyrosine-protein phosphatase YopH (Yersinia enterocolitica) (UniProt P15273). Description: Inhibitory activity against YOP protein tyrosine phosphatase at 10 uM. An outline of the steps:
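Yop phosphatase tested in the nine-phosphatase selectivity panel with 20 μM fluorescein diphosphate as substrate. Inhibitor tested at a single concentration of 10 μM; the value is % inhibition.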

Assay [8] deals with T4, M-phase inducer phosphatase 1 (Homo sapiens) (UniProt P30304).
T4 sequence (whole entry): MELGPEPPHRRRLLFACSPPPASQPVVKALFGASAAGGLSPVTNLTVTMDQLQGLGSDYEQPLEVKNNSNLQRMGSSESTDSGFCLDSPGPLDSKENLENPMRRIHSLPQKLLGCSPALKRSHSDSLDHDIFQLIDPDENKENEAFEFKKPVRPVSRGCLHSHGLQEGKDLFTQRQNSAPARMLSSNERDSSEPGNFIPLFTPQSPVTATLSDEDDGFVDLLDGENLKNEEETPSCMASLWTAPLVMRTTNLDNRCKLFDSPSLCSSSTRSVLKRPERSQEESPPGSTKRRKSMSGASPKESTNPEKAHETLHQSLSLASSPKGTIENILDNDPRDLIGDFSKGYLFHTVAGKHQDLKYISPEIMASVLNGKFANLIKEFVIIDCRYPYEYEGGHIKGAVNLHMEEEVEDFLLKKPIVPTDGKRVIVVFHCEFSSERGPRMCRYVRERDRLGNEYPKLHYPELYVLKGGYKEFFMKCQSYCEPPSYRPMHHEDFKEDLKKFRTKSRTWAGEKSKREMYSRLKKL
Kind of assay: Inhibitory activity against cdc25A phosphatase at 10 uM. An outline of the steps: as §1

The target in assay [9] is T5, M-phase inducer phosphatase 2 (Homo sapiens) (UniProt P30305).
T5 sequence (whole entry): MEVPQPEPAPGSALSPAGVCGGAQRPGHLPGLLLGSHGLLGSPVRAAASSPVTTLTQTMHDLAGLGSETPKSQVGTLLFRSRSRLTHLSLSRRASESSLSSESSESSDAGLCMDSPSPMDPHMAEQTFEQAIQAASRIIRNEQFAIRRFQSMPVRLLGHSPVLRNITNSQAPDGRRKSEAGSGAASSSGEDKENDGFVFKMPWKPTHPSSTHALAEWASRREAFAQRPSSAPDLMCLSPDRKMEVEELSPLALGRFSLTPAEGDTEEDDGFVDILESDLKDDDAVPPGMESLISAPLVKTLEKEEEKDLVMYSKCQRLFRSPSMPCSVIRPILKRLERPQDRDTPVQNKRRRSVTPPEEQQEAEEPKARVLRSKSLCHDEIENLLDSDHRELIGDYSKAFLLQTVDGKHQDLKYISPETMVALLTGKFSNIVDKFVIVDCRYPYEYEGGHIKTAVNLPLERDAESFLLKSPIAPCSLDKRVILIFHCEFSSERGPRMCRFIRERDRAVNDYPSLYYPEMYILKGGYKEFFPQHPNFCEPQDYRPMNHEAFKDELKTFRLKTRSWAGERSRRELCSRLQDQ
Kind of assay: Inhibitory activity against cdc25B phosphatase at 10 uM. An outline of the steps:
as §1

The nature of assay [10]: Inhibitory activity against protein phosphatase type 2A at 10 uM. The procedure, abridged:
as §1

Sequence of Tyrosine-protein phosphatase YopH (Yersinia enterocolitica) (P15273 whole entry): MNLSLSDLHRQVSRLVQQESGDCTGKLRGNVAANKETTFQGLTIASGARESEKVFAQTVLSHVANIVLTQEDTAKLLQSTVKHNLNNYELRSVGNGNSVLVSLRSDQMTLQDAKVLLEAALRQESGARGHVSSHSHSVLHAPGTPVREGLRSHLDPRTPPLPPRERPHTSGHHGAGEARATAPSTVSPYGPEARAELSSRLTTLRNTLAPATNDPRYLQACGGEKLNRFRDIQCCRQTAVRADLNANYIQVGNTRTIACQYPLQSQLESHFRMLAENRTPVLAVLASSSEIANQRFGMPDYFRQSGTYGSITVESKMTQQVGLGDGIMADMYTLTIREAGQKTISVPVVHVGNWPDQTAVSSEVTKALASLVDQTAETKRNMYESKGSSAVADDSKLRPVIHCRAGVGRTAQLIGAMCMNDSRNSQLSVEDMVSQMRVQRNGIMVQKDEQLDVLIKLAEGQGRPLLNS
Sequence of Serine/threonine-protein phosphatase PP1-gamma catalytic subunit (P36873 2-323 limits assumed): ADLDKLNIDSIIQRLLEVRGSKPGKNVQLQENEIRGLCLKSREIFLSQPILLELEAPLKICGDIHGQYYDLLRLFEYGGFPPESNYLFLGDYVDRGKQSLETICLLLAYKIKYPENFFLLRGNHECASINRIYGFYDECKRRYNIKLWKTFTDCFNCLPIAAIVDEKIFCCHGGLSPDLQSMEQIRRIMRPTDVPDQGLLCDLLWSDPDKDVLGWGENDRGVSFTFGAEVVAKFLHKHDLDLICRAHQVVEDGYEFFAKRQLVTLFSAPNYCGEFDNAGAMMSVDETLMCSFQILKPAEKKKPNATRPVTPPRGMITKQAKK
Sequence of Receptor-type tyrosine-protein phosphatase F (P10586 whole entry): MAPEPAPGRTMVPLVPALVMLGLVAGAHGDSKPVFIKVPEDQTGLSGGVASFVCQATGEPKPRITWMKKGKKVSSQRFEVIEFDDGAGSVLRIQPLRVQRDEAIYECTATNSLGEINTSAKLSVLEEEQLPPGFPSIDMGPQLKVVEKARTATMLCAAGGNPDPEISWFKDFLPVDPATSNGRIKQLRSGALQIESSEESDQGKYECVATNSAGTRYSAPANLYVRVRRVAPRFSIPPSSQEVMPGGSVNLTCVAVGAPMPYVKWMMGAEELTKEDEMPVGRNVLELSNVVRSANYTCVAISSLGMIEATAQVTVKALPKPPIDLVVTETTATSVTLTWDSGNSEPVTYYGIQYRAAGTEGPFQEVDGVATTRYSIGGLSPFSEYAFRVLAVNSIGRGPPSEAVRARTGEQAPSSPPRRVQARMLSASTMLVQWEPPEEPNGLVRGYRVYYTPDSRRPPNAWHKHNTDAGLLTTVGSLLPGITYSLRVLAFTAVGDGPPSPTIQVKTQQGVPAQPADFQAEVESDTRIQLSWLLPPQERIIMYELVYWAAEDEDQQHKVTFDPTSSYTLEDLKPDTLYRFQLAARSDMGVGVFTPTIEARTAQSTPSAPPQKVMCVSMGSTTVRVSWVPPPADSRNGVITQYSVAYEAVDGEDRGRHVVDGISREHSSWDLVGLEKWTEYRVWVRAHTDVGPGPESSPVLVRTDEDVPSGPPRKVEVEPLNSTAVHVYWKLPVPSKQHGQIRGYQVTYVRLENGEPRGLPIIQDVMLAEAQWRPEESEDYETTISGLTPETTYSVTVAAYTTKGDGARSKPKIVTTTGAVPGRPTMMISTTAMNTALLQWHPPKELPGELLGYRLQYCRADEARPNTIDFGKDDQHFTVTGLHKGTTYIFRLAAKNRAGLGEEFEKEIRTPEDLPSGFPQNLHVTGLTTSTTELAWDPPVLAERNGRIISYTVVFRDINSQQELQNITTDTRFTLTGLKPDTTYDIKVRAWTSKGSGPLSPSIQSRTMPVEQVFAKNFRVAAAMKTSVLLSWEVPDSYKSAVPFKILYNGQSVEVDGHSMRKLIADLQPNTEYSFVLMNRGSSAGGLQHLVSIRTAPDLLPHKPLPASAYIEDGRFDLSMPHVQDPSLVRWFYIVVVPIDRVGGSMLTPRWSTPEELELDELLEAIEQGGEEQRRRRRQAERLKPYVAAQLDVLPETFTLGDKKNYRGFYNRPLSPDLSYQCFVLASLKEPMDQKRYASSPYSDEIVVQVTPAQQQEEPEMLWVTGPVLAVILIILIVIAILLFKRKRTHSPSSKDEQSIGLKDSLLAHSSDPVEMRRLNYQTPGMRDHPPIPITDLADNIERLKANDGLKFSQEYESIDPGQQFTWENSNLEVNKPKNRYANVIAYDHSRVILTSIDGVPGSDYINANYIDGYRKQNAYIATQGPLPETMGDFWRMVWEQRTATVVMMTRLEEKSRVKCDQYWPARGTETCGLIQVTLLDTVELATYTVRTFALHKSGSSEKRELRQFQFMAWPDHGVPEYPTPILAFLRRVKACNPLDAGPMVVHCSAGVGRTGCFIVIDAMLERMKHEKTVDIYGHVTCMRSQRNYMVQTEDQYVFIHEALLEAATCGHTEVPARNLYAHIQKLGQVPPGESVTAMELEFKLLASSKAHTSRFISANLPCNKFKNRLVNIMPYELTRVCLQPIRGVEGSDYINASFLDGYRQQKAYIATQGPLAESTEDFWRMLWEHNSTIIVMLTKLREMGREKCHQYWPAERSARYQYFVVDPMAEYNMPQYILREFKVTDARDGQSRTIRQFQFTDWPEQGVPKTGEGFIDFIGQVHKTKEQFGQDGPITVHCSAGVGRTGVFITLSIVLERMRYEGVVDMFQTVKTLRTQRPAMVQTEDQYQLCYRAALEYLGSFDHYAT

Turning to `O=C(O)COc1ccc(-c2nocc3cccc2-3)cc1`, the inhibition in [1] turned out to be 27.4%.

As to `O=C(O)COc1ccc(-c2nocc3c(C(=O)c4ccco4)ccc2-3)cc1`, in assay [1], the inhibition entry was “inactive”.

On to `COc1ccc(C(=O)c2ccc3c(-c4ccc(OCC(=O)O)cc4)noc(C)c2-3)cc1`, for which the inhibition result in assay [1] was “inactive”.

As for `Cc1onc(-c2ccc(OCC(=O)O)cc2)c2cccc1-2`, the inhibition result in assay [1] is “inactive”.

In the case of `O=C(O)COc1ccc(-c2noc(-c3ccccc3)c3cccc2-3)cc1`, the inhibition in [1] came out at 1.1%.

With `O=C(O)COc1ccc(-c2nocc3c(C(=O)c4ccc(Cl)cc4)ccc2-3)cc1`, the inhibition in assay [1] came to 14.3%.

Regarding `COc1ccc(C(=O)c2ccc3c(-c4ccc(OC)cc4)nocc2-3)cc1`, the inhibition in assay [1] is 32%.

Take `O=C(O)COc1ccc(-c2nocc3c(C(=O)c4ccccc4F)ccc2-3)cc1`: the inhibition in assay [1] was determined as 11.9%.

Consider `O=C(O)COc1ccc(-c2nocc3c(C(=O)c4cccc(C(F)(F)F)c4)ccc2-3)cc1`, for which the half-maximal inhibitory concentration (IC50) in assay [2] was 7.55 µM. For the same molecule, the inhibition in [1] is 68.9%.

With `COc1cccc(C(=O)c2ccc3c(-c4ccc(OCC(=O)O)cc4)nocc2-3)c1`, the 50% inhibitory concentration (IC50) in assay [2] came to 1.96 µM. Further, the inhibition in assay [1] was 87.4%.

Turning to `O=C(c1ccc2c(-c3ccc(OC(CCO)C(=O)O)cc3)nocc1-2)C1CCCC1` (configuration not stated), the inhibition entry in [1] is “inactive”.

Turning to `COc1ccc(C(=O)c2ccc3c(-c4ccc(OCC(=O)N5CCN(Cc6ccccc6)CC5)cc4)nocc2-3)cc1`, the IC50 in assay [2] came to 5.48 µM. In addition, the inhibition in assay [1] amounted to 68.8%.

For `COc1ccc(O)c(CC(=O)c2ccc3c(-c4ccc(OCC(=O)O)cc4)nocc2-3)c1`, the inhibition in assay [1] is 48.7%.

Turning to `O=C(O)COc1ccc(-c2nocc3c(C(=O)c4ccc(Cl)cc4Cl)ccc2-3)cc1`, the inhibition in assay [1] worked out at 38%.

As for `COCCNCc1ccc(C(=O)c2ccc3c(-c4ccc(OCC(=O)O)cc4)nocc2-3)cc1`, in [1], the inhibition stood at 10.2%.

Turning to `COc1ccccc1C(=O)c1ccc2c(-c3ccc(OCC(=O)O)cc3)nocc1-2`, the inhibition in assay [1] was 3.8%.

As for `COc1ccc(C(=O)c2ccc3c(-c4ccc(OC(C(=O)O)C(=O)O)cc4)nocc2-3)cc1`, the inhibition in assay [1] was 3.3%.

As for `COc1ccc(C(=O)c2ccc3c(-c4ccc(OCC(=O)NCCO)cc4)nocc2-3)cc1`, the inhibition entry in assay [1] was “inactive”.

`CC(=O)c1ccc2c(-c3ccc(OCC(=O)O)cc3)nocc1-2`: the inhibition result in [1] was “inactive”.

As for `COc1ccc(-c2nocc3c(C(=O)c4ccc(Cl)cc4Cl)ccc2-3)cc1`, the half-inhibitory concentration (IC50) in assay [2] was 3.4 µM. Moreover, the inhibition in assay [1] came out at 101%.

In the case of `CCOC(=O)/C=C/c1ccc2c(-c3ccc(OCC(=O)O)cc3)nocc1-2`, the inhibition result in assay [1] is “inactive”.

With `CCCCCCCCCCCCCCC(=O)c1ccc2c(-c3ccc(OCC(=O)O)cc3)nocc1-2`, the IC50 in [2] came out at 0.27 µM. In addition, in assay [1], the inhibition turned out to be 101%.

As to `COc1ccc(CC(=O)c2ccc3c(-c4ccc(OCC(=O)O)cc4)nocc2-3)cc1`, in assay [2], the IC50 turned out to be 5.63 µM. The inhibition in assay [1] is 85.5%.

On to `COc1ccc(-c2nocc3cccc2-3)cc1`, for which the inhibition in assay [1] worked out at 3%.

In the case of `O=C(c1ccc2c(-c3ccc(OC(C(=O)O)C(=O)O)cc3)nocc1-2)C1CCCC1`, the IC50 in assay [2] was determined as 8.19 µM. Further, the inhibition in assay [1] is 76.7%.

Regarding `COc1ccc(C(=O)c2ccc3c(-c4ccc(OCC(=O)NCN5CCOCC5)cc4)nocc2-3)cc1`, the inhibition entry in assay [1] was “inactive”.

Turning to `COc1ccc(C(=O)c2ccc3c(-c4ccc(O[C@@H](Cc5ccccc5)C(=O)O)cc4)nocc2-3)cc1`, the inhibition in [3] is 95.7%; in [4], 63.5%; in assay [5], -6.83%; in assay [6], 17.3%; in [7], 96.8%; in assay [8], 10.3%. Also, the inhibition in [1] was 80.1%; in [9], 89.7%. Besides, the half-maximal inhibitory concentration (IC50) in [2] stood at 7.82 µM.

Consider `COc1ccc(C(=O)c2ccc3c(-c4cc(Br)c(OCC(=O)O)c(Br)c4)nocc2-3)cc1`, for which the inhibition stood at 100% in assay [3]; 106% in assay [4]; 53.4% in assay [5]; 41.8% in [10]; 57.7% in [6]; 101% in assay [7]. The inhibition in [8] stood at 40.5%; in assay [1], 101%; in assay [9] it was 100%. For the same molecule, the IC50 in [2] was found to be 1.64 µM.

For `CCOC(=O)COc1ccc(-c2nocc3cccc2-3)cc1`, the inhibition in assay [1] is 2.1%.

As for `N#Cc1cccc(C(=O)c2ccc3c(-c4ccc(OCC(=O)O)cc4)nocc2-3)c1`, the inhibition result in assay [1] is “inactive”.

Regarding `O=C(O)COc1ccc(-c2nocc3c(C(=O)CCC4CCCC4)ccc2-3)cc1`, the inhibition in assay [1] was 42.4%.

For the molecule `O=C(O)COc1ccc(-c2nocc3c(C(=O)C4CCCC4)ccc2-3)cc1`, the inhibition in assay [1] was 15.7%.

`Oc1ccc(-c2nocc3cccc2-3)cc1`: the inhibition in assay [1] worked out at 18.5%.
